GPR7 antagonist: blocks human GPR7 receptor signaling; GPR7-expressing cells, fluorescence antagonist assay; inhibition, % at 4.4 µM; 290,000 tested, 1.1% active; AID 1861; in the data active means inhibition above about 16%, passing the limit was not always enough;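 further: cells stimulated with the agonist NPW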
Target sequence (P48145 whole entry, looked up): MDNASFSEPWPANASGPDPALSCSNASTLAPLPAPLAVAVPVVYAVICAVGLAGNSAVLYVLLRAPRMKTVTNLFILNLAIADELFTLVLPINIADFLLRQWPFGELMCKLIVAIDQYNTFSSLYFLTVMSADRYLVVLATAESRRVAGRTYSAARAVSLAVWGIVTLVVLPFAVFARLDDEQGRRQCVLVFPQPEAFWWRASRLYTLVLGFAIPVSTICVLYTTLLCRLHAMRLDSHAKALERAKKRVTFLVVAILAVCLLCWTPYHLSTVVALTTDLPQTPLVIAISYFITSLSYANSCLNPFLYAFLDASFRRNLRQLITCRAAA
CHO parental Ca: counter-screen: ATP calcium response change in parental CHO cells; parental CHO-K1, ATP-induced calcium, Fluo-8 fluorescence; inhibition, % at 5.6 µM; 330,000 tested, 0.63% active; AID 463079;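 active means inhibition above that plate's mean sample inhibition plus 3 SD, cut at about 26% in these data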
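Measured by: calcium-sensitive Fluo-8 fluorescence / Test system: CHO parental line / Controls: ATP-challenged DMSO wells low, unchallenged DMSO wells high / Measure: % inhibition / Compound: single nominal dose of 5.6 µM per compound / Replicates: single well per compound, no replicates / Reagent: ATP as calcium-mobilizing challenge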
TAAR1 antagonist: human TAAR1 antagonism; CHO RD-HGA16 TAAR1, Fluo-8 calcium fluorescence, antagonist; inhibition, % at 3 µM; 360,000 tested, 1.5% active; AID 624466;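 active means inhibition above a per-plate cutoff, the mean inhibition of test compounds on that plate plus 3 SD, cut at about 49% in these data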
Target sequence (Q96RJ0 whole entry, looked up): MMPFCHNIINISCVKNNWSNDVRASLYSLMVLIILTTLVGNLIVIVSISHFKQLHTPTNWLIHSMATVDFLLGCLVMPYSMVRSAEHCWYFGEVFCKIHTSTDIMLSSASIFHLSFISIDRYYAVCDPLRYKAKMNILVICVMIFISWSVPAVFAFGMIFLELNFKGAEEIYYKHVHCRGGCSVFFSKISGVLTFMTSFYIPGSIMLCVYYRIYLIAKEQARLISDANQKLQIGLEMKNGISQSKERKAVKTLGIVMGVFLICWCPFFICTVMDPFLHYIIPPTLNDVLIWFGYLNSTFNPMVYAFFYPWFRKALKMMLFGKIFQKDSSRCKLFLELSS
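Material: CHO RD-HGA16 cells bearing hTAAR1; compound dosing: one-point dosing, 3 µM nominal final; schedule: dye loading 75 min at 37 °C, then 30 min room temperature; measured by: calcium fluorescence with Fluo-8; control set: vehicle and agonist controls; replication: n of 1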
TAAR1 ag: human TAAR1 agonism | CHO RD-HGA16 TAAR1, Fluo-8 calcium fluorescence; vehicle wells 0%, saturating PEA agonist 100% | activation, % at 3 µM | 360,000 tested, 0.99% active | AID 624467;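 active means activation above the mean activation of all test compounds in the run plus 3 SD, cut at about 38% in these data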
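Assay system: CHO-derived RD-HGA16 cells with stable Gα16 and human TAAR1; timing: 17-24 h seeding, 75 min 37 °C dye, 30 min RT; read-out: % activation from peak over basal fluorescence ratio, DMSO-to-PEA scaled; measured by: kinetic Fluo-8 calcium fluorescence; benchmarks: low control DMSO, high control PEA (EC100); doses: 3 µM single concentration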
OX1R antag-1: OX1R (human) antagonism. OX1R-expressing cells, FRET antagonist read-out. inhibition, % at 6.6 µM. 330,000 tested, 1.8% active; in the data active means inhibition mostly above about 38%, no sharp cut-off; inactive means mostly below about 40%
OX1R antag-2: blocks the human orexin 1 receptor; O43613; CHO/OX1R cells, Fluo-8 calcium fluorescence, orexin A; inhibition, % at 5 µM; 330,000 tested, 0.43% active; AID 434989;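 active means inhibition above its plate's threshold, mean inhibition of all tested compounds on the plate plus 3 SD, cut at about 37% in these data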
OX1R Ca confirm: confirmation of human orexin 1 receptor antagonists | shares compounds with OX1R antag-2 | CHO/OX1R cells, orexin A calcium Fluo-8 fluorescence | inhibition, % at 5 µM | 1,100 tested, 38% active; in the data active means inhibition above about 29%
CHO Ca counter: signal in parental CHO cells, OX1R antagonist counter-screen; inhibition, % at 5.6 µM; parental CHO-K1, ATP-induced calcium, Fluo-8 fluorescence; 1,100 tested, 9.3% active; shares compounds with OX1R antag-2;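 active means inhibition above a per-plate limit, the mean inhibition of that plate's test compounds plus 3 SD, cut at about 25% in these data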
OX1R HTRF confirm: confirmation of human orexin 1 receptor antagonists, HTRF format; shares compounds with OX1R antag-1; OX1R-expressing cells, HTRF antagonist assay; inhibition, % at 6.6 µM; 1,800 tested, 49% active; in the data active means inhibition above about 55%;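 further: CHO cells expressing OX1R stimulated with orexin A at about EC80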
CHO-K1 HTRF: signal in parental CHO-K1 cells, OX1R antagonist counter-screen; shares compounds with OX1R antag-1; HTRF counterscreen; inhibition, % at 6.6 µM; 1,800 tested, 48% active; in the data active means inhibition above about 17%
Each line names hits and unclear results; the compound was inactive in the other large screens (follow-up assays come after a bar, where shown). Compounds with a hit are over-represented: about 4.6% of the library has one in this group of screens.

N#CCC(=O)Nc1ccc(C(=O)Nc2cccnc2)cc1	OX1R antag-1 91 | OX1R Ca confirm inactive | CHO Ca counter inactive | OX1R HTRF confirm inactive | CHO-K1 HTRF inactive
C/C(C/C(C)=C1/SC(=S)NC1=O)=C1\SC(=S)NC1=O	none (no result: CHO parental Ca, OX1R antag-1, OX1R antag-2)
CCn1c(SCC(=O)Nc2ccc3c(c2)c2ccccc2n3CC)nnc1-c1ccco1	OX1R antag-1 81, OX1R antag-2 64 | OX1R Ca confirm 35 | CHO Ca counter inactive | OX1R HTRF confirm 83 | CHO-K1 HTRF inactive
CC1=CCC[C@@H]2[C@@](C)(CC/C(C)=C/C(=O)O)[C@H](C)CC[C@@]12C	none
C=CCn1c(SCC(=O)Nc2cc3oc4ccccc4c3cc2OC)nnc1-c1cnccn1	OX1R antag-1 91, OX1R antag-2 57 | OX1R Ca confirm 66 | CHO Ca counter inactive | OX1R HTRF confirm 91 | CHO-K1 HTRF inactive
Cc1nn(-c2ccccc2)c(C)c1/C=N/NC(=O)c1cc(-c2ccccc2)n[nH]1	OX1R antag-1 98, OX1R antag-2 87 | OX1R Ca confirm 64 | CHO Ca counter inactive | OX1R HTRF confirm 81 | CHO-K1 HTRF inactive
C[C@H](CO)N1C[C@H](C)[C@@H](CN(C)S(=O)(=O)c2cccs2)Oc2c(NS(=O)(=O)c3cn(C)cn3)cccc2C1=O	none (no result: GPR7 antagonist)
CN(C)S(=O)(=O)N1CCCC(C(=O)c2ccc(-c3ccccc3)c(F)c2)C1 (stereo not drawn)	none | OX1R Ca confirm inactive | CHO Ca counter inactive
O=C(Nc1cccc(-c2nc3ccccc3[nH]2)c1)c1ccco1	OX1R antag-1 73 | OX1R Ca confirm inactive | CHO Ca counter inactive | OX1R HTRF confirm inactive | CHO-K1 HTRF inactive
CCN(CC)CCNC(=O)c1ccc(NC(=O)c2ccc(S(=O)(=O)N(C)c3ccccc3OC)cc2)cc1	none (no result: GPR7 antagonist, CHO parental Ca, OX1R antag-1, OX1R antag-2)
COc1ccc(OC)c(NC(=O)C2(C)CCN2Cc2ccccc2Cl)c1 (stereo not drawn)	none (no result: GPR7 antagonist, CHO parental Ca, OX1R antag-1, OX1R antag-2)
CCOC(=O)c1sc(NC(=O)c2ccco2)c(C#N)c1C	none
CCn1c(SCC(=O)Nc2nc(-c3ccccc3)cs2)nnc1-c1ccccc1	OX1R antag-1 62, OX1R antag-2 54 | OX1R Ca confirm inactive | CHO Ca counter inactive | OX1R HTRF confirm 72 | CHO-K1 HTRF inactive
COc1ccc(Br)cc1/C=C/C(=O)Nc1ccc2ccccc2c1	OX1R antag-1 91, OX1R antag-2 46 | OX1R Ca confirm inactive | CHO Ca counter inactive | OX1R HTRF confirm 89 | CHO-K1 HTRF inactive
Cc1cccc(C)c1NC(=O)CNC(=O)c1cccnc1	none
CCn1c2ccccc2c2cc(NC(=O)c3cc(OC)cc(OC)c3)ccc21	OX1R antag-1 85, OX1R antag-2 81 | OX1R Ca confirm 96 | CHO Ca counter inactive | OX1R HTRF confirm 89 | CHO-K1 HTRF inactive
CCC(=O)c1cn(CC(=O)Nc2ccc(OC)cc2)c2ccccc12	none
Cn1c(NCc2cccnc2)nc2cc(-c3cccc(C(F)(F)F)c3)sc2c1=O	none (no result: GPR7 antagonist, CHO parental Ca, OX1R antag-1, OX1R antag-2)
COc1ccc2c(=O)c(-c3nc(C)cs3)coc2c1	none
O=C(NCC1COc2ccccc2O1)C1CCCN(S(=O)(=O)c2cccc3nsnc23)C1 (stereo not drawn)	none
CC(C)N1CC(=O)N2CSCC2C1=O (stereo not drawn)	none (no result: GPR7 antagonist, CHO parental Ca, OX1R antag-1, OX1R antag-2)
Brc1ccc(-c2nnc(Cc3ccccc3)o2)cc1	none
Cc1cc(=O)n(C)c(=O)n1CCCCOc1ccc([N+](=O)[O-])cc1	OX1R antag-1 104 | OX1R HTRF confirm inactive | CHO-K1 HTRF inactive
CCn1c(SCC(=O)Nc2cc3oc4ccccc4c3cc2OC)nnc1-c1cccs1	OX1R antag-1 83, OX1R antag-2 50 | OX1R Ca confirm 49 | CHO Ca counter inactive | OX1R HTRF confirm 89 | CHO-K1 HTRF inactive
O=C(O)c1ccc(-c2ccc(-c3ccccc3)cc2)s1	none (no result: TAAR1 antagonist, TAAR1 ag)
CN(C(=O)c1cccc(NC(=O)C2CCCN(C(=O)OC(C)(C)C)C2)c1)C1CCCC1 (stereo not drawn)	none (no result: GPR7 antagonist)
Cc1cc(NC(=O)CSc2nc3ccccc3[nH]2)n(-c2ccccc2)n1	OX1R antag-1 60, OX1R antag-2 61 | OX1R Ca confirm inactive | CHO Ca counter inactive | OX1R HTRF confirm 62 | CHO-K1 HTRF inactive
Cn1c(SCC(=O)Nc2sccc2C(N)=O)nc2ccccc2c1=O	none (no result: GPR7 antagonist) | OX1R Ca confirm inactive | CHO Ca counter inactive
COc1cc2cc(C(=O)N/N=C/c3ccccc3Cl)[nH]c2cc1OC	OX1R antag-1 76 | OX1R Ca confirm inactive | CHO Ca counter inactive | OX1R HTRF confirm 89 | CHO-K1 HTRF inactive
COc1ccccc1OCCNc1cc(N2CCCCC2)ccc1[N+](=O)[O-]	none
CC(C)C(NS(=O)(=O)c1cccc2nsnc12)C(=O)N1CCn2c1nc1ccccc12 (stereo not drawn)	OX1R antag-1 134 | OX1R Ca confirm inactive | CHO Ca counter inactive | OX1R HTRF confirm 92 | CHO-K1 HTRF inactive
Cc1ccc(N2CCN(C(=O)c3ccccc3NC(=O)c3ccccc3C(=O)O)CC2)cc1	none
CCOc1ccccc1NC(=O)c1ccccc1-c1nc(-c2ccccc2OC)no1	TAAR1 antagonist 66, OX1R antag-1 87, OX1R antag-2 45 | OX1R Ca confirm inactive | CHO Ca counter inactive | OX1R HTRF confirm inactive | CHO-K1 HTRF inactive
COc1cc2cc(C(=O)N/N=C/c3ccc(F)cc3)[nH]c2cc1OC	OX1R antag-1 67 | OX1R Ca confirm inactive | CHO Ca counter inactive | OX1R HTRF confirm 73 | CHO-K1 HTRF inactive
COc1ccc(Br)cc1C1CC(=O)C(C)C(c2cc(Br)ccc2OC)N1 (stereo not drawn)	none
CN(Cc1ccccc1)C(=O)c1[nH]cnc1C(=O)N[C@@H](Cc1ccccc1)C(=O)OC(C)(C)C	OX1R antag-1 77 | OX1R Ca confirm 43 | CHO Ca counter inactive | OX1R HTRF confirm 77 | CHO-K1 HTRF inactive
C=CCNc1cc(C)oc(=O)c1C(=O)CCC	none
Cc1cccc(OCC(=O)N/N=C\c2cn(C)c3ccccc23)c1	OX1R antag-1 45 | OX1R Ca confirm inactive | CHO Ca counter inactive | OX1R HTRF confirm inactive | CHO-K1 HTRF inactive
Cc1cc(OCC(=O)N(C)C2CCCCC2)cc(C)c1Cl	none | OX1R Ca confirm inactive | CHO Ca counter inactive
CCn1c(SCC(=O)Nc2ccc3c(c2)oc2ccccc23)nnc1-c1ccc(N)cc1	OX1R antag-1 84 | OX1R Ca confirm 37 | CHO Ca counter inactive | OX1R HTRF confirm inactive | CHO-K1 HTRF inactive
